From ChEMBL document CHEMBL1140029, “Design of novel histone deacetylase inhibitors” (Bioorg Med Chem Lett, 2007)
pIC50: −log10 of the molar value.

Experiments:
HCT-116 [1] = assay: Antiproliferative activity against HCT116 cells after 72 hrs; format: functional, cell-based, Homo sapiens; conditions: for pIC50: Homo sapiens, HCT-116, 72 h, read-out: IC50
Histone deacetylase 1 = Histone deacetylase 1 (Homo sapiens, UniProt Q13547); assay: Inhibition of human HDAC1 expressed in domain of SMRT
Histone deacetylase 2 = Histone deacetylase 2 (Homo sapiens, UniProt Q92769); assay: Inhibition of human HDAC2 expressed in domain of SMRT
Histone deacetylase 3 = Histone deacetylase 3 (Homo sapiens, UniProt O15379); assay: Inhibition of human HDAC3 expressed in domain of SMRT
Outline: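 C-terminal FLAG-tagged human HDAC3, co-expressed with the SMRT domain, was overexpressed in mammalian cells and purified on anti-FLAG matrix. Enzyme at 1–30 nM final was preincubated with 3× serially diluted inhibitor for 10 min at RT. Fluor-de-Lys substrate was then added for 60 min at 37 °C, followed by developer containing SAHA. Fluorescence was read at Ex 360/Em 460 nm to give IC50.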

[2] = molecular target: T1, Protein deacetylase HDAC6 (Homo sapiens, UniProt Q9UBN7); assay: Inhibition of human HDAC6
T1 sequence (Q9UBN7 whole entry): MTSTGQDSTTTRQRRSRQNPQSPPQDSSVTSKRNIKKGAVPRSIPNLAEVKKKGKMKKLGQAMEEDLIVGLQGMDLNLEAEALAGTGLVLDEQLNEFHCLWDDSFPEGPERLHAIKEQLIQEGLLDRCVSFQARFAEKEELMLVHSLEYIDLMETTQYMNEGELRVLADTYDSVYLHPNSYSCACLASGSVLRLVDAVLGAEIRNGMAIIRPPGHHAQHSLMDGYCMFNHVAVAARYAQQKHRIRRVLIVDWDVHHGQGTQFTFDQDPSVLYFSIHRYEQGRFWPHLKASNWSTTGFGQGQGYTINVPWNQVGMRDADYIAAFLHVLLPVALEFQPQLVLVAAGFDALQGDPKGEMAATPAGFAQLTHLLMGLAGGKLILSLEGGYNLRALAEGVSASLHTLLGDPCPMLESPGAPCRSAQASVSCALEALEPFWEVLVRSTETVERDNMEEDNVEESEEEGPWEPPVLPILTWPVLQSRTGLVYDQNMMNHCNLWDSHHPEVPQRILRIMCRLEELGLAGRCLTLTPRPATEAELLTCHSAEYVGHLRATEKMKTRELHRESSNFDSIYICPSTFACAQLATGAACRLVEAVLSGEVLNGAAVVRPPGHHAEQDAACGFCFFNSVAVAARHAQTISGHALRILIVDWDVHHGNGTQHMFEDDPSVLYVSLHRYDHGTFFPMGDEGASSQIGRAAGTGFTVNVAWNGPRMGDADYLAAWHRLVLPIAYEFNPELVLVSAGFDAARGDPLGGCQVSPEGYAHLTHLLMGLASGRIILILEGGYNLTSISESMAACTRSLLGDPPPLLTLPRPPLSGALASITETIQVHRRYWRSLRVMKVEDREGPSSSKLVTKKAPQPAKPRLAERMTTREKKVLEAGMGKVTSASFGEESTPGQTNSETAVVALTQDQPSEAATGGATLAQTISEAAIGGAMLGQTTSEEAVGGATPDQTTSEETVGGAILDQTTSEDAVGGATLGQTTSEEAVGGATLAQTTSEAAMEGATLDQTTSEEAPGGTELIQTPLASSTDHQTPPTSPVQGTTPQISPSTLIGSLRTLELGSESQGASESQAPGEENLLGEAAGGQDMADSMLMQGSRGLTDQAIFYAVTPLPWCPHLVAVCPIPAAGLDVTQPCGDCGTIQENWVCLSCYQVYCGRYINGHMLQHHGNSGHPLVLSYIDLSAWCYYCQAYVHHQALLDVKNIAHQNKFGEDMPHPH
Outline: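 C-terminal FLAG-tagged human HDAC6 overexpressed in mammalian cells, anti-FLAG affinity-purified, 1–30 nM final. Inhibitor serially diluted 3-fold in DMSO from 10 mM stock, then 20-fold into assay buffer. Enzyme preincubated with compound 10 min at RT. Fluor-de-Lys substrate added, 60 min at 37 °C. Developer containing SAHA added, fluorescence read at Ex 360/Em 460 nm. IC50 reported.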

Histone deacetylase 8 = molecular target: T2, Histone deacetylase 8 (Homo sapiens, UniProt Q9BY41); assay: Inhibition of human HDAC8
T2 sequence (Q9BY41 whole entry): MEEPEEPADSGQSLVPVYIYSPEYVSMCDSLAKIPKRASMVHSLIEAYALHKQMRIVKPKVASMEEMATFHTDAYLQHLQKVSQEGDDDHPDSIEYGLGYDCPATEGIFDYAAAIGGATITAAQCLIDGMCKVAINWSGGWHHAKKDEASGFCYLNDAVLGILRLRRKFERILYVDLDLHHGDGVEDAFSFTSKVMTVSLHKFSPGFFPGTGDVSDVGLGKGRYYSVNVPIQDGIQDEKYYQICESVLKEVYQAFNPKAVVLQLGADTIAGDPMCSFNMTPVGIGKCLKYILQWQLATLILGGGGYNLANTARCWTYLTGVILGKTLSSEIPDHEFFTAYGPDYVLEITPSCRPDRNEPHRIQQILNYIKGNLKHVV
Outline: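 HDAC8 came from the Institute for Research in Molecular Biology, Pomezia, and was used at 1–30 nM final. It was preincubated with 3× serially diluted inhibitor for 10 min at RT. Fluor-de-Lys HDAC8 substrate was added for 15 min at 37 °C, then HDAC8 developer containing SAHA. Fluorescence was read at Ex 360/Em 460 nm to give IC50.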

[3] = Plasma clearance in rat at 2.0 mg/kg, iv; format: ADME, organism-based; parameters: dose 2 mg/kg, route intravenous
[4] = Plasma clearance in dog at 0.6 mg/kg, iv; format: ADME, organism-based, Canis lupus familiaris; parameters: dose 0.6 mg/kg, route intravenous
[5] = Plasma clearance in rhesus monkey at 1.0 mg/kg, iv; format: ADME, organism-based, Macaca mulatta; parameters: dose 1 mg/kg, route intravenous
[6] = Volume of distribution in dog at 0.6 mg/kg, iv; format: ADME, organism-based, Canis lupus familiaris; parameters: dose 0.6 mg/kg, route intravenous; conditions: in vivo
[7] = Volume of distribution in rat at 2.0 mg/kg, iv; format: ADME, organism-based; parameters: dose 2 mg/kg, route intravenous; conditions: in vivo
[8] = Volume of distribution in rhesus monkey at 1.0 mg/kg, iv; format: ADME, organism-based, Macaca mulatta; parameters: dose 1 mg/kg, route intravenous; conditions: in vivo
[9] = Bioavailability in rat at 4.0 mg/kg, po; format: ADME, organism-based; conditions: in vivo
[10] = Bioavailability in dog at 1.2 mg/kg, po; format: ADME, organism-based, Canis lupus familiaris; conditions: in vivo
[11] = Bioavailability in rhesus monkey at 2.0 mg/kg, po; format: ADME, organism-based, Macaca mulatta; conditions: in vivo
[12] = Half life in rat at 4.0 mg/kg, po; format: ADME, organism-based; parameters: dose 4 mg/kg, route oral; conditions: in vivo
[13] = Half life in dog at 1.2 mg/kg, po; format: ADME, organism-based, Canis lupus familiaris; parameters: dose 1.2 mg/kg, route oral; conditions: in vivo
[14] = Half life in rhesus monkey at 2.0 mg/kg, po; format: ADME, organism-based, Macaca mulatta; parameters: dose 2 mg/kg, route oral; conditions: in vivo
HCT-116 [15] = assay: Antiproliferative activity against HCT116 cells after 96 hrs; format: functional, cell-based; conditions: Homo sapiens, HCT-116, 96 h

Histone deacetylase 1, sequence (Q13547 whole entry, the tested form may be a part): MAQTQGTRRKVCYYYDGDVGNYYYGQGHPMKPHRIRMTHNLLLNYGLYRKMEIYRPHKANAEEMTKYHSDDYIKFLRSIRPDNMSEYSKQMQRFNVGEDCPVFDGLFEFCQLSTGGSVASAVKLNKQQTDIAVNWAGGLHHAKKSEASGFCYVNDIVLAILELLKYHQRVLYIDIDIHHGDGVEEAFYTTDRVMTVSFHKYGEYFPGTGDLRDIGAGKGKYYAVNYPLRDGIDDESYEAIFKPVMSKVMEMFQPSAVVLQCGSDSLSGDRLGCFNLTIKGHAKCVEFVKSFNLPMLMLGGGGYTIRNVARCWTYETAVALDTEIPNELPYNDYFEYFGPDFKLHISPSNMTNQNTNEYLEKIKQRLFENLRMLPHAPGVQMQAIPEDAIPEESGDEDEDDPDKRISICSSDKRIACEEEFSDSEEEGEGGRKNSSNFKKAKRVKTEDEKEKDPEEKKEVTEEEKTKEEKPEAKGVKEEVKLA
Histone deacetylase 3, sequence (O15379 whole entry, the tested form may be a part): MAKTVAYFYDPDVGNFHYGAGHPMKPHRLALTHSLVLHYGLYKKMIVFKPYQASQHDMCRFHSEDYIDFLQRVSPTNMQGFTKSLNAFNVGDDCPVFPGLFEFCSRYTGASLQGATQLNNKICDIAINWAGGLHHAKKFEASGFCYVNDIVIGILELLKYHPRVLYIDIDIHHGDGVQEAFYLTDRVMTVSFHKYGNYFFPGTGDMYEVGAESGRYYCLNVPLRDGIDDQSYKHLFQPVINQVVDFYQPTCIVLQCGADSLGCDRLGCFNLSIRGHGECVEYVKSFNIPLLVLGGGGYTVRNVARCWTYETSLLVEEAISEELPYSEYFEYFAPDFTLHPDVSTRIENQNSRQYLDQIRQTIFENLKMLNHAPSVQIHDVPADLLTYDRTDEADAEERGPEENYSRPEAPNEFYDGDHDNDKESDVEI
Histone deacetylase 2, sequence (Q92769 whole entry, the tested form may be a part): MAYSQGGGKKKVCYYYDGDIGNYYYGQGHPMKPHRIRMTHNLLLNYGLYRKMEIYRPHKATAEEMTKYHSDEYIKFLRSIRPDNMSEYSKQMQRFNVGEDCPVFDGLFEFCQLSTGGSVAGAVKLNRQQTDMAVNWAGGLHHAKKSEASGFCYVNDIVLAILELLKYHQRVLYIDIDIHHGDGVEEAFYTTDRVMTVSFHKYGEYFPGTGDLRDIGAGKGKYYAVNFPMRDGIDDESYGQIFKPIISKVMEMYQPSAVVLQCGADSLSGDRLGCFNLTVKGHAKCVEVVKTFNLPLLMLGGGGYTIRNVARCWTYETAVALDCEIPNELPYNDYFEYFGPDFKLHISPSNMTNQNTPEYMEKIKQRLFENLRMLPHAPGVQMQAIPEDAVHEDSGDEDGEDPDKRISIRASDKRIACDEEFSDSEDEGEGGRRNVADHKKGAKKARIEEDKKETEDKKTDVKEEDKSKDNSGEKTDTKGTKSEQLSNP

SMILES: CC(C(=O)Nc1ccccc1)(C(=O)Nc1ccccc1)c1ccc(C(=O)Nc2ccccc2N)cc1
- pIC50 (HCT-116 [1]): 5.67
- pIC50 (Histone deacetylase 1): 6.70

SMILES: CC(Cc1ccc(C(=O)Nc2ccccc2N)cc1)(C(=O)Nc1ccccc1)C(=O)Nc1ccccc1
- pIC50 (HCT-116 [1]): 5.60
- pIC50 (Histone deacetylase 1): 6.70

SMILES: CC(C)(C)c1ccc(C(=O)NO)cc1
- pIC50 (Histone deacetylase 1): 6.15

SMILES: O=C(NO)c1ccc(C(C(=O)Nc2ccccc2)C(=O)Nc2ccccc2)cc1
- pIC50 (Histone deacetylase 1): 8.30

SMILES: Nc1ccccc1NC(=O)c1ccc(C(C(=O)Nc2ccccc2)C(=O)Nc2ccccc2)cc1
- pIC50 (HCT-116 [1]): 6.77
- pIC50 (Histone deacetylase 1): 7.44
- pIC50 (Histone deacetylase 2): 6.50
- pIC50 (Histone deacetylase 3): 6.16
- pIC50 [2]: < 5.00
- pIC50 (Histone deacetylase 8): < 5.00
- clearance [3]: 55 mL/min/kg
- clearance [4]: 3 mL/min/kg
- clearance [5]: 12 mL/min/kg
- Vd [6]: 1.8 L/kg
- Vd [7]: 12 L/kg
- Vd [8]: 1.7 L/kg
- bioavailability [9]: 88%
- bioavailability [10]: 88%
- bioavailability [11]: 27%
- half-life [12]: 3.8 h
- half-life [13]: 8.5 h
- half-life [14]: 10.4 h

SMILES: N#Cc1cccc(NC(=O)C(C(=O)Nc2cccc(C#N)c2)c2ccc(C(=O)Nc3ccccc3N)cc2)c1
- pIC50 (HCT-116 [15]): 6.30
- pIC50 (Histone deacetylase 1): 7.47

SMILES: Nc1ccccc1NC(=O)c1ccc(C(C(=O)Nc2ccc(F)cc2)C(=O)Nc2ccc(F)cc2)cc1
- pIC50 (HCT-116 [15]): 6.65
- pIC50 (Histone deacetylase 1): 7.20

SMILES: Nc1ccccc1NC(=O)c1ccc(C(C(=O)Nc2cccc(F)c2)C(=O)Nc2cccc(F)c2)cc1
- pIC50 (HCT-116 [1]): 6.22
- pIC50 (Histone deacetylase 1): 7.25

SMILES: COc1cccc(NC(=O)C(C(=O)Nc2cccc(OC)c2)c2ccc(C(=O)Nc3ccccc3N)cc2)c1
- pIC50 (HCT-116 [1]): 6.42
- pIC50 (Histone deacetylase 1): 7.46

SMILES: COc1ccccc1NC(=O)C(C(=O)Nc1ccccc1OC)c1ccc(C(=O)Nc2ccccc2N)cc1
- pIC50 (HCT-116 [1]): 6.40
- pIC50 (Histone deacetylase 1): 7.33

SMILES: CN(C(=O)C(C(=O)Nc1ccccc1)c1ccc(C(=O)Nc2ccccc2N)cc1)c1ccccc1 (stereo unspecified)
- pIC50 (HCT-116 [1]): 5.94
- pIC50 (Histone deacetylase 1): 6.71

SMILES: CN(C(=O)C(C(=O)N(C)c1ccccc1)c1ccc(C(=O)Nc2ccccc2N)cc1)c1ccccc1
- IC50 (HCT-116 [1]; hct-116): Not Active
- pIC50 (Histone deacetylase 1): 5.14

SMILES: Nc1ccccc1NC(=O)c1ccc(C(C(=O)NCCCc2ccccc2)C(=O)NCCCc2ccccc2)cc1
- pIC50 (HCT-116 [1]): 6.01
- pIC50 (Histone deacetylase 1): 6.64

SMILES: Nc1ccccc1NC(=O)c1ccc(C(F)(C(=O)Nc2ccccc2)C(=O)Nc2ccccc2)cc1
- pIC50 (HCT-116 [1]): 6.37
- pIC50 (Histone deacetylase 1): 7.32

SMILES: Nc1ccccc1NC(=O)c1ccc(C(O)(C(=O)Nc2ccccc2)C(=O)Nc2ccccc2)cc1
- pIC50 (HCT-116 [1]): 6.11
- pIC50 (Histone deacetylase 1): 7.03

SMILES: Nc1ccccc1NC(=O)c1ccc(C(C(=O)NCc2ccccc2)C(=O)NCc2ccccc2)cc1
- pIC50 (HCT-116 [1]): 6.22
- pIC50 (Histone deacetylase 1): 6.70

SMILES: Nc1ccccc1NC(=O)c1ccc(CC(C(=O)Nc2ccccc2)C(=O)Nc2ccccc2)cc1
- pIC50 (HCT-116 [1]): 6.24
- pIC50 (Histone deacetylase 1): 7.33

SMILES: Nc1ccccc1NC(=O)c1ccc(C(C(=O)Nc2ccc3c(c2)OCCO3)C(=O)Nc2ccc3c(c2)OCCO3)cc1
- pIC50 (HCT-116 [1]): 6.66
- pIC50 (Histone deacetylase 1): 7.68

SMILES: Nc1ccccc1NC(=O)c1ccc(C(C(=O)Nc2cccc(N3CCOCC3)c2)C(=O)Nc2cccc(N3CCOCC3)c2)cc1
- pIC50 (HCT-116 [1]): 6.27
- pIC50 (Histone deacetylase 1): 7.35

SMILES: Nc1ccccc1NC(=O)c1ccc(C(C(=O)Nc2cccc3cccnc23)C(=O)Nc2cccc3cccnc23)cc1
- pIC50 (HCT-116 [1]): 5.92
- pIC50 (Histone deacetylase 1): 6.99

SMILES: CC(=O)NO [ACETOHYDROXAMIC ACID]
- pIC50 (Histone deacetylase 1): 3.20

SMILES: O=C(NO)c1ccccc1 [BENZOHYDROXAMATE]
- pIC50 (Histone deacetylase 1): 4.70
